Results as given in ChEMBL document CHEMBL4513216, “Probing the Open Global Health Chemical Diversity Library for Multistage-Active Starting Points for Next-Generation Antimalarials” (ACS Infect Dis, 2020).

Test: Toxicity liver stage against HepG2, at 10uM
Assay type: cell-based
Parameters: test concentration 10 uM, cell line HepG2-A16-CD81EGFP
Details: human, HepG2-A16-CD81EGFP cells; read-out: INHIBITION
Procedure, shortened: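 Uninfected HepG2-A16-CD81EGFP cells, 3 × 10^3 per well, 1536-well, plated on prespotted compound at 10 μM final, parasite-free screening media added to match infected plates; puromycin 10 μM positive, DMSO 0.5% negative; run in parallel with 48 h PbLuc assay at 37 °C, 5% CO2; viability by CellTiter-Glo luminescence, normalized to controls.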

| Structure (SMILES) | cytotoxicity at 10 µM [%] |
| --- | --- |
| COc1ccc(C2=Nn3c(CCN)nnc3-c3ccccc3C2)cc1 | 4.92 |
| CCS(=O)(=O)N(C)C1CCN(C(=O)c2cccc(Cl)c2)CC1 | -13.7 |
| CC(=O)NCC(=O)N1CCOC2(CCCN(c3cccnc3)C2)C1 (configuration not stated) | -12.8 |
| Cc1nc(CN2C(=O)CC3(CCN(C(N)=O)CC3)c3ccccc32)cs1 | -1.4 |
| Nc1cccc(C2CN(C(=O)CN3CCOCC3)CCO2)n1 (configuration not stated) | -8.83 |
| CO[C@H]1CN(Cc2ccc(F)cc2)CC[C@@]12CCCO2 | -24.5 |
| COc1ccccc1OCCN1CCCC(c2cc(C(N)=O)[nH]n2)C1 (configuration not stated) | 3.71 |
| CCCc1cc(C(=O)N2Cc3cnc(C(C)(C)C)nc3C2)ccn1 | -0.807 |
| O=C(NCC1CCCCO1)c1ccc(-c2ccco2)[nH]c1=O (configuration not stated) | -3.06 |
| CN(C)Cc1nnc(C2CCCN(Cc3ccc(Cl)s3)C2)n1C (configuration not stated) | -11.1 |
| CNC(=O)[C@@H](C1CCCCC1)N1CCC[C@H]1C(=O)NC1CC1 | 5.56 |
| CNC(=O)CCC(=O)N1CCOC(c2ccc3cc(OC)ccc3c2)C1 (configuration not stated) | 3.85 |
| Cn1ncc(C(=O)OCC2CCN(c3ccccc3)C2)c1C(F)F (configuration not stated) | -5.44 |
| Cc1occc(=O)c1OCc1noc(C(=O)NC2CCCC2)n1 | 0.618 |
| O=c1ccc2c([nH]1)CCC(NCc1ccc3c(c1)OCO3)C2 (configuration not stated) | 6.69 |
| c1cncc(-n2cnnc2CC2CCNCC2)c1 | -20.1 |
| c1cc2c(cc1-c1noc3c1CN(C1CCC1)CC3)OCO2 | -18.4 |
| CN(C)C(=O)c1cc(-c2ccncc2)[nH]n1 | 0.676 |
| Cc1c[nH]c(CN(C)c2nc(C3CCCC3)nc3c2cnn3C)n1 | -7.56 |
| COC[C@@H]1CCC[C@@]12CN(C(=O)N1CCCC1)CCO2 | -101 |
| O=C(CCn1c(C(F)(F)F)cc2cccnc21)N1CCOCC1 | -22.6 |
| COCC1CCN(S(=O)(=O)c2ccc(C(=O)NCC(F)F)cc2)C1 (configuration not stated) | 6.95 |

| Structure (SMILES) | cytotoxicity at 10 µM [%] |
| --- | --- |
| CS(=O)(=O)NCC1CCCCN1C(=O)c1csc(-c2ccsc2)n1 (configuration not stated) | -5.89 |
| Cc1ccn(CC(=O)N2CC[C@@H](c3ccc4ccccc4c3)[C@H](O)C2)n1 | 5.02 |
| CN(CCCc1cc(-c2ccc(F)cc2)n(C)n1)CC(=O)NC(N)=O | 1.04 |
| O=C(CCCc1cn[nH]c1)N1C[C@@H](CN2CCCCCC2)[C@@H](CO)C1 | 1.52 |
| CCN(Cc1ccc2c(c1)OCO2)C(=O)CCc1c(C)nc(C)[nH]c1=O | -4.61 |
| CC(=O)N1CCS(=O)(=O)[C@@H]2CCN(CC(C)C)CC[C@@H]21 | -142 |
| Cc1ccc(CNC(C)c2ccc3[nH]c(=O)[nH]c3c2)s1 (configuration not stated) | -10.7 |
| CN(C)CCn1c2c(ccc1=O)CC(NCc1cnn(C)c1)CC2 (configuration not stated) | -105 |
| NCC1CCC(C(NC(=O)c2cccc(F)c2)c2ccccn2)CC1 (configuration not stated) | -6.83 |
| CCc1noc(C2CC(=O)N(CCN(C)C)C2)n1 (configuration not stated) | -10.1 |
| CC(C)Cc1cc(C(=O)NCCc2nnc(N)s2)n(C)n1 | 0.649 |
| O=C(NCC(O)c1ccc(F)c(F)c1)c1cccnc1OCC(F)(F)F (configuration not stated) | -10.2 |
| Cc1ccnc(OC[C@]23COC[C@H]2CN(C(=O)C2=CCCCC2)C3)n1 | 0.325 |
| O=C(NS(=O)(=O)c1cc(Cl)ccc1Cl)c1cccc2c1OCCO2 | 10.3 |
| Cc1cnn(CC(C)NCc2nc(-c3ccccn3)no2)c1 (configuration not stated) | 0.234 |
| COCCC(=O)N1CCN(CC2CC2)c2ncccc2C1 | -96.7 |
| Cc1nc(C)n(CC2CN(Cc3cccc(C#N)c3)CCO2)n1 (configuration not stated) | -10.3 |
| Cn1nc2c(cc1=O)CN(CC(=O)Nc1ccc(Cl)cn1)CC2 | 0.874 |
| CCOCCn1c(=O)[nH]c2cc(C(=O)N(C)CCc3cn[nH]c3)ccc21 | -21.7 |
| Cc1cccc(C2(CNC(=O)CO)CCCC2)c1 | -19.1 |
| CCc1oc(C(=O)N(C)Cc2ccncc2)cc1CN(CC)CC | -1.81 |
| CC(C)(C)c1cc(C(=O)N2CCOC(c3cnccn3)C2)[nH]n1 (configuration not stated) | 2.02 |

| Structure (SMILES) | cytotoxicity at 10 µM [%] |
| --- | --- |
| Cc1ccc(OCC(C)NC(=O)CN(C)c2ccc(C#N)cn2)cc1 (configuration not stated) | -6.05 |
| Cc1ccc(S(=O)(=O)N2CCC(c3n[nH]cc3C)C2)cc1 (configuration not stated) | -14.3 |
| Cc1nn(CC(=O)NCC2(C(N)=O)CCOCC2)c(C)c1Cl | 2.83 |
| CCOc1ccc(CN2CCN(CCOC)[C@@H]3CS(=O)(=O)C[C@@H]32)cc1 | -1.25 |
| O=C1N(CC2CC2)CCC12CCN(Cc1ccoc1)CC2 | -0.302 |
| COC(=O)c1ccc(CNC(=O)Nc2ccc(=O)n(C)c2)cc1 | -6.8 |
| Cn1ncc(C(=O)O)c1C(=O)Nc1nc2ccccc2s1 | 7.9 |
| NC(=O)c1csc(N2CCCC(c3n[nH]c(=O)n3-c3ccccc3)C2)n1 (configuration not stated) | 8.84 |
| Cc1cc(=O)n(CC(=O)NCCC(C)C)c(-c2cccc(Cl)c2)n1 | -2.32 |
| CN1CCOC(CNCc2coc(-c3cccc(F)c3)n2)C1 (configuration not stated) | -29.3 |
| CC(NS(N)(=O)=O)c1ccc(OCc2ccc(F)cc2)cc1 (configuration not stated) | -2.98 |
| CC(C)CC(=O)NCC1CCC(C(c2ccccn2)N(C)C)CC1 (configuration not stated) | 12.2 |
| Cc1nc(NCc2scnc2-c2ccccc2)cc(C2CCNCC2)n1 | 1.69 |
| Cc1nn(C)c(Cl)c1C1CCCN1CC(=O)Nc1cccnc1 (configuration not stated) | -17.2 |
| Cc1cccc(CN2C[C@H](NS(C)(=O)=O)[C@@H]3OCCC[C@@H]32)n1 | -0.179 |
| COCCn1cc(CC(=O)Nc2cc(C)n(C)n2)c2ccccc21 | -1.96 |
| CCNC(=O)[C@@H]1C[C@H](NC(=O)Cn2ccnc2)CN1Cc1ccsc1 | 5.89 |
| COC[C@H]1CCC[C@]12CN(S(=O)(=O)c1cccs1)CCO2 | -1.34 |
| O=C(O)c1ccc(C2CCCN(C(=O)c3ccc[nH]3)C2)cc1 (configuration not stated) | -10.5 |
| CC(=O)N(Cc1ccoc1)C1CCCCC1 | -2.86 |
| CC(C)CN(c1cn[nH]c1)S(=O)(=O)c1cccc(C#N)c1 | 8.75 |
| O=C1N(Cc2ccc(F)c(F)c2)CCCC1(O)CNCc1cccnc1 (configuration not stated) | 0.598 |

| Structure (SMILES) | cytotoxicity at 10 µM [%] |
| --- | --- |
| CCOc1cccc(C(=O)N2C[C@@H]3CC[C@H]2CN(C(=O)C2CCC2)C3)c1 | 5.73 |
| CCCS(=O)(=O)N1CCCC(c2nc(-c3ccccc3)c[nH]2)C1 (configuration not stated) | 16.2 |
| O=C(CN1CC(n2cccn2)C1)NCCC1=CCCCC1 | -8.25 |
| O=C(c1ccc(Br)o1)N1CCN(Cc2ccc(OC(F)(F)F)cc2)CC1 | 21.7 |
| CC[C@@H](C)[C@@H](N)C(=O)Nc1cccc(-c2cnc(N(C)CCO)nc2)c1 | -5.89 |
| c1cnnc(N2CCCC(NCc3nc(C4CC4)no3)C2)c1 (configuration not stated) | -14.6 |
| O=C(NCCNc1ncccn1)NCCSC(F)(F)F | 5.81 |
| CC(NC(=O)CCCc1nc(C(C)(C)C)no1)c1ccccn1 (configuration not stated) | -5.81 |
| CNc1nc2c(c(C(=O)N3CCCC3)n1)CN(C(=O)C1CCCC1)CC2 | -114 |
| Cc1cc(C2CCCCN2C(=O)c2ccsc2)nc2nccn12 (configuration not stated) | -11.8 |
| CCN1CCC(CNC(=O)C2(c3cccc(C)c3)CCCCC2)CC1 | -11.8 |
| CC1CCCCN1c1nc2c(c(=O)[nH]1)CCN(Cc1ccc(O)cc1)C2 (configuration not stated) | 5.74 |
| CC(C)Cc1cc(NC(=O)c2ccncc2)n(C)n1 | -0.502 |
| Cc1cccc(CC(=O)N2CCCC(N(C)CCCN(C)C)C2)c1 (configuration not stated) | -0.655 |
| c1ccc(CN2CCOCC3(CCN(C4CCOCC4)C3)C2)cc1 (configuration not stated) | 3.01 |
| CC(=O)N1[C@H](CN(C)C)C[C@@H]2CN(C(=O)c3ccsc3)CC[C@@H]21 | -0.744 |
| CN(Cc1ccc(Cl)s1)C(=O)CN1CC(n2cccn2)C1 | -6.88 |
| O=C(NCCc1cccs1)[C@H]1CO[C@H]2CCN(CC3CC3)C[C@H]2C1 | -103 |
| Cn1ccnc1-c1nc(NC2CCCC2)ncc1-c1cccc(F)c1 | 14.1 |
| Cc1cnn(CC2CCCN2Cc2cc(=O)n3cc(C)ccc3n2)c1 (configuration not stated) | -10.9 |
| CO[C@H]1CN(C(C)C)C[C@@H]1NC(=O)c1cc(-c2ccccc2O)n[nH]1 | -0.247 |
| COC(=O)N1CCc2ccccc2C1C(=O)NCc1ccccn1 (configuration not stated) | -3.01 |

| Structure (SMILES) | cytotoxicity at 10 µM [%] |
| --- | --- |
| CN(CC1=CCCN(Cc2cccc(C#N)c2)C1)C(=O)c1ccco1 | -5.15 |
| CCN1CCC(NC(=O)CN2CCCCC2Cn2cc(C)cn2)CC1 (configuration not stated) | 0.144 |
| Cc1cc(C(=O)NCC2CCCC2)c(C)n1-c1cccnc1 | 5.69 |
| CCCS(=O)(=O)N1CCC2(CN(c3ccsc3)C(=O)CN2C)C1 (configuration not stated) | -21.1 |
| COc1cccc2c(=O)n(Cc3ccnc(C)c3)cnc12 | -0.0198 |
| Cc1occc1C(=O)N1CCO[C@H]2[C@H](Oc3cccnc3)CC[C@@H]21 | -93.4 |
| CC(C)Nc1nc2c(c(N(C)C)n1)CCN(C(=O)c1cc[nH]n1)CC2 | 6.59 |
| CC(C)c1nc(C2CCCN(c3ncccn3)C2)no1 (configuration not stated) | 12.4 |
| Cc1nc(C)n(CC(=O)N2CCc3ncc(Cl)cc3C2)n1 | -18.8 |
| Cc1ccc(C(=O)N2CCN(Cc3cccs3)CC2)c(=O)[nH]1 | -8.39 |
| C=C/C=c1\c(=C/C)oc2c(NCc3ccccc3)ncnc12 | 21.3 |
| O=C(Cc1ccc2c(c1)OCCO2)N1CCN(c2cnccn2)CC1 | -11.8 |
| CCc1nc(C(=O)N2CCN(CCc3ccc(OC)cc3)CC2)c[nH]1 | -9.56 |
| CSc1c[nH]nc1NS(=O)(=O)c1cc(F)ccc1C | 6.98 |
| CC(C)(C)OC(=O)N1CCC[C@H](NCC2=CCCOC2)C1 | -6.93 |
| Cn1cc(-c2nnn3c2COC(CNCC2CCOCC2)C3)cn1 (configuration not stated) | 0.171 |
| CSc1ccc(-c2nc(CN3C[C@@H](C)NC[C@@H]3C)c(C)o2)cc1 | -3.06 |
| CCc1nnc(CN(C)C(=O)C2CC(=O)N(C3CC3)C2)o1 (configuration not stated) | 2.28 |
| Cc1cccc(O[C@H]2COCCN(Cc3sc(C)nc3C)C2)n1 | -1.5 |
